ChEMBL document CHEMBL2046318, “Synthesis and biological evaluation of novel flavonols as potential anti-prostate cancer agents” (Eur J Med Chem, 2012)

Experiments:
CWR22R [1] = assay: Inhibition of prostate specific antigen expression in human 22Rv1 cells assessed as PSA protein level at 20 uM after 72 hrs by densitometry relative to untreated control; assay type: functional; design: scale not given: the % may be the effect or the level left
In short: (§1)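 22rv1 cells were seeded at 2 × 10^5 per well, left to adhere overnight, then treated for 72 h at 10 or 20 µM. Cells were lysed in NP-40/deoxycholate/SDS buffer with protease and phosphatase inhibitors. 15 µg protein was run on SDS-PAGE and blotted, then probed with AR, PSA and actin antisera and an HRP secondary. Bands were quantified by densitometry as % of vehicle control, mean of 3–5 replicates with SD.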

CWR22R [2] = assay: Inhibition of androgen receptor expression in human 22Rv1 cells assessed as AR protein level at 20 uM after 72 hrs by densitometry relative to untreated control; assay type: functional; design: scale not given: the % may be the effect or the level left; in short: as §1
CWR22R [3] = assay: Inhibition of androgen receptor expression in human 22Rv1 cells assessed as AR protein level at 10 uM after 72 hrs by densitometry relative to untreated control; assay type: functional; design: scale not given: the % may be the effect or the level left; in short: as §1
CWR22R [4] = assay: Antiproliferative activity against human 22Rv1 cells incubated up to 144 hrs by Coulter particle count and size analyzer; assay type: functional, cell-based; details: 22Rv1, 144 h
In short: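 22rv1 cells in RPMI 1640 with 10% FBS were seeded at 5 × 10^3 per well, left to adhere overnight, then exposed to agents in DMSO (final DMSO <0.1%) for up to 144 h. Cells were trypsinised and counted on a Coulter counter. Cell number as % of DMSO control was plotted against log concentration at 144 h, and the IC50 was taken from the straight-line fit. Mean of 3–6 experiments.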

CWR22R [5] = assay: Inhibition of prostate specific antigen expression in human 22Rv1 cells assessed as PSA protein level at 10 uM after 72 hrs by densitometry relative to untreated control; assay type: functional; design: scale not given: the % may be the effect or the level left; in short: as §1
CWR22R [6] = assay: Growth inhibition of human 22Rv1 cells at 0.1 uM incubated up to 144 hrs by Coulter particle count and size analyzer; assay type: functional; details: 22Rv1, 144 h, read-out: GI
CWR22R [7] = assay: Growth inhibition of human 22Rv1 cells at 50 uM incubated up to 144 hrs by Coulter particle count and size analyzer; assay type: functional; details: 22Rv1, 144 h, read-out: GI
CWR22R [8] = assay: Growth inhibition of human 22Rv1 cells at 0.01 uM incubated up to 144 hrs by Coulter particle count and size analyzer; assay type: functional; details: 22Rv1, 144 h, read-out: GI

Row | SMILES | Activity (CWR22R [1]) | Activity (CWR22R [2]) | Activity (CWR22R [3]) | IC50 (CWR22R [4]) | Activity (CWR22R [5]) | inhibition of growth at 0.1 µM (CWR22R [6]) | inhibition of growth at 50 µM (CWR22R [7]) | inhibition of growth at 0.01 µM (CWR22R [8])
1 | COc1cc(-c2oc3ccccc3c(=O)c2O)cc(OC)c1OC | 23% | 62% | 96% | 3.1 µM | 21% | – | – | –
2 | O=c1c(O)c(-c2cc(O)c(O)c(O)c2)oc2ccccc12 | 109% | 89% | 94% | 7.7 µM | 110% | – | – | –
3 | COc1cc(-c2oc3ccccc3c(=O)c2OC)cc(OC)c1OC | 149% | 80% | 94% | 2.6 µM | 167% | – | – | –
4 | COc1cc(OC)cc(-c2oc3ccccc3c(=O)c2O)c1 | 109% | 72% | 74% | 12.4 µM | 133% | – | – | –
5 | COc1cc(-c2oc3ccc(F)cc3c(=O)c2O)cc(OC)c1OC | 5% | 75% | 91% | 3.3 µM | 14% | – | – | –
6 | COc1cc(-c2oc3ccccc3c(=O)c2F)cc(OC)c1OC | 63% | 125% | 110% | > 40 µM | 63% | 46% | 48% | 18%
7 | COc1cc(-c2oc3cc(F)ccc3c(=O)c2O)cc(OC)c1OC | 22% | 75% | 112% | 4 µM | 37% | – | – | –
8 | O=c1c(O)c(-c2cc(O)c(O)c(O)c2)oc2cc(F)ccc12 | 106% | 94% | 100% | 11.6 µM | 111% | – | – | –
9 | COc1cc(-c2oc3cc(F)cc(F)c3c(=O)c2O)cc(OC)c1OC | 68% | 103% | 100% | 5.9 µM | 95% | – | – | –
10 | O=c1c(O)c(-c2cc(O)c(O)c(O)c2)oc2cc(F)cc(F)c12 | 132% | 90% | 118% | 6.3 µM | 134% | – | – | –
11 | COc1ccc(-c2oc3cc(F)cc(F)c3c(=O)c2O)cc1OC | 88% | 94% | 110% | 7.4 µM | 78% | – | – | –
12 | O=c1c(O)c(-c2ccc(O)c(O)c2)oc2cc(F)cc(F)c12 | 22% | 86% | 116% | 16.3 µM | 61% | – | – | –
13 | COc1ccc(-c2oc3cc(F)cc(F)c3c(=O)c2O)cc1 | 66% | 111% | 115% | 15.8 µM | 85% | – | – | –
14 | O=c1c(O)c(-c2ccc(O)cc2)oc2cc(F)cc(F)c12 | 33% | 96% | 136% | 28.7 µM | 77% | – | – | –
15 | COc1ccc(-c2oc3cc(F)ccc3c(=O)c2O)cc1OC | 70% | 120% | 129% | > 40 µM | 78% | – | – | –
16 | O=c1c(O)c(-c2ccc(O)c(O)c2)oc2cc(F)ccc12 | 18% | 59% | 108% | 9.2 µM | 21% | – | – | –
17 | COc1ccc(-c2oc3cc(F)ccc3c(=O)c2O)cc1 | 62% | 104% | 112% | 7.1 µM | 70% | – | – | –
18 | O=c1c(O)c(-c2ccc(O)cc2)oc2cc(F)ccc12 | 3% | 64% | 129% | 8.4 µM | 32% | – | – | –
19 | COc1cccc(-c2oc3ccccc3c(=O)c2O)c1 | 13% | 23% | 64% | 5.3 µM | 27% | – | – | –
20 | COc1ccc(-c2oc3ccccc3c(=O)c2O)cc1 | 115% | 61% | 71% | 30.5 µM | 127% | – | – | –
21 | COc1ccc(-c2oc3ccccc3c(=O)c2O)cc1OC [3-HYDROXY-3',4'-DIMETHOXYFLAVONE] | 56% | 81% | 63% | 12.3 µM | 61% | – | – | –
22 | O=c1c(O)c(-c2ccc(O)c(O)c2)oc2cc(O)ccc12 [FISETIN] | 44% | 101% | 109% | 25.9 µM | 51% | – | – | –
23 | O=c1c(O)c(-c2ccccc2)oc2ccccc12 [FLAVONOL] | 80% | 92% | 100% | 14.9 µM | 124% | – | – | –
24 | O=c1c(O)c(-c2ccc(O)cc2)oc2cc(O)cc(O)c12 [KAEMPFEROL] | 37% | 131% | 128% | > 40 µM | 33% | – | – | –
25 | O=c1c(O)c(-c2cc(O)c(O)c(O)c2)oc2cc(O)cc(O)c12 [MYRICETIN] | 121% | 114% | 119% | 13.1 µM | 110% | – | – | –
26 | O=c1c(O)c(-c2ccc(O)c(O)c2)oc2cc(O)cc(O)c12 [QUERCETIN] | 31% | 120% | 114% | 15.5 µM | 40% | – | – | –
27 | O=c1c(O)c(-c2ccc(O)cc2)oc2cc(O)ccc12 [RESOKAEMPFEROL] | 39% | 125% | 141% | 30.2 µM | 47% | – | – | –
28 | O=c1c(O)c(-c2cc(O)c(O)c(O)c2)oc2cc(O)ccc12 [ROBINETIN] | 111% | 102% | 84% | 7.1 µM | 69% | – | – | –
